Bioassay records as filed in PubChem BioAssay.
Arrestin-AP2 inh: blocks beta-arrestin peptide binding to AP2 adaptin; inhibition, % at 10 µM; 340,000 tested, 0.31% active; FITC-arrestin peptide / GST-AP2 beads, flow cytometry; AP2 beta2 appendage carries R879A mutation;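 active means inhibition above a set limit, near 3 SD of compounds lacking own fluorescence, cut at about 54% in these data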
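system = GST-tagged AP2 beta2-adaptin appendage (R879A) on 4 µm glutathione beads | reagent = FITC-labelled arrestin peptide probe, 50 nM final | schedule = compound with beads 12 min RT, then probe 1 h RT | signal = HyperCyt-sampled flow cytometry, FL1 channel, ex 488/em 535 nm | read-out = percent response from loss of bead-bound FITC fluorescence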
DSG3 Ab inh: human desmoglein-3 autoantibody binding inhibition; DSG3-coupled beads, scFv-anti-DSG3-GFP binding, flow cytometry; active compounds read low; binding (percent of control), % at 10 µM; 310,000 tested, 0.48% active;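 active means binding more than 3 SD below its plate's average and above zero; inconclusive means below that plate limit but binding exactly zero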;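 further: hits lower antibody fragment binding to DSG3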
Target sequence (P32926 whole entry, looked up, the tested form may be a part): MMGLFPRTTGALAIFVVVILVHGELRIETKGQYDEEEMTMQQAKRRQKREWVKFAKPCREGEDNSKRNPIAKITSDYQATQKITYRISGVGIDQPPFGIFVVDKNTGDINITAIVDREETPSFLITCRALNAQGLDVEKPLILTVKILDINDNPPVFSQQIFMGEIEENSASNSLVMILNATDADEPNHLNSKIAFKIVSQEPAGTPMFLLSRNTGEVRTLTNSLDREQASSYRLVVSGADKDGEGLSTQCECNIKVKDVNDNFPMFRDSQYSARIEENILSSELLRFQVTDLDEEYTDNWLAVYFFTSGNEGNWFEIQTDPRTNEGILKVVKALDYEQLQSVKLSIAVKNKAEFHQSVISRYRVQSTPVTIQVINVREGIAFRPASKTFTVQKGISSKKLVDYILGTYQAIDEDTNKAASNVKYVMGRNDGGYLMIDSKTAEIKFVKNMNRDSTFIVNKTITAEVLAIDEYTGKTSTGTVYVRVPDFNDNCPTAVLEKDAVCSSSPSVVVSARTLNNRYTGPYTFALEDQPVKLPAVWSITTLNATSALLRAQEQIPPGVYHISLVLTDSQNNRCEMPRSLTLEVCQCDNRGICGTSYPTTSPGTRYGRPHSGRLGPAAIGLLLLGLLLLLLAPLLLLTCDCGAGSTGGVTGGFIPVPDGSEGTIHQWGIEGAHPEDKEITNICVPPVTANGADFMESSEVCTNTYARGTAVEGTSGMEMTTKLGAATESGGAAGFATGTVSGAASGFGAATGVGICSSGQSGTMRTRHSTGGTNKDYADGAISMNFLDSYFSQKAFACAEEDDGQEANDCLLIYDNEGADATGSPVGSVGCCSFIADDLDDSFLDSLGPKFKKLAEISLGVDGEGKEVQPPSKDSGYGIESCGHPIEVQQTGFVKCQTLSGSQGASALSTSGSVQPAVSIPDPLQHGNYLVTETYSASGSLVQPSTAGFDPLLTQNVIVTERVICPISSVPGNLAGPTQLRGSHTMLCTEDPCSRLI
HDAC3 inhib: inhibitors of human histone deacetylase 3. recombinant HDAC3, fluorogenic peptide/trypsin coupled, fluorescence. 320,000 tested, 0.15% active. inhibition, % at 8.3 µM. O15379; in the data active means inhibition above about 26%, passing the limit was not always enough; inconclusive means no clear call, values can overlap the other calls
T cell HTS: T cell immune modulation candidate; 2C CD8+ T cell-vesicle binding, flow cytometry; active compounds read low; response (vesicle binding), % at 7 µM; 330,000 tested, 0.068% active; AID 2052;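 active means response, share of CD8 T cells binding vesicles, and their 90th percentile fluorescence all below set limits, cut at about 80% in these data, passing the limit was not always enough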;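 further: values below 100% mean blocked vesicle binding to the CD8+ T cells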
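System: murine 2C transgenic CD8+ T lymphocytes; also added: QL9-loaded Drosophila micro-vesicles; times: binding 1.5 h at 37 °C; measured by: flow cytometry, PE anti-B7-1 (FL2) versus Alexa647 anti-CD8 (FL8), PFA-fixed; control set: Peptide-free naked vesicles (low) and QL9 vesicles with 0.7% DMSO vehicle (high)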
LANA-H2A inh: blocks KSHV LANA binding to histone H2A/H2B. cell-free LANA-H2A/H2B peptide, fluorescence polarization. inhibition, % (no concentration beside the values). 320,000 tested, 0.6% active. AID 2629. Q9QR71; in the data active means inhibition mostly above about 10%, no sharp cut-off; inactive means mostly below about 6.7%
Of the large screens only hits and unclear results are named; the others gave an inactive call. An excerpt weighted towards active compounds, which were near 1.5% of everything screened.

CCc1nnc(NC(=O)CSc2ccc(-c3ccc(-n4cccn4)cc3)nn2)s1	DSG3 Ab inh 77.4
CCOc1cc(CN2CCN(c3ncccn3)CC2)ccc1OC	DSG3 Ab inh 84
CC12CCC(=O)N1C(C(=O)Nc1nnc(SCc3ccccc3)s1)CS2 (stereo not drawn)	none
COc1ccccc1NS(=O)(=O)c1cc(NC(=O)Cc2n[nH]c(=O)c3ccccc23)ccc1Cl	none
O=C(CN(Cc1ccccc1)C(=O)CCC(=O)Nc1nccs1)NCC1CCCO1 (stereo not drawn)	DSG3 Ab inh 0.3
CN1CCCN(C(=O)c2cccc(Br)c2)CC1	LANA-H2A inh 12
CCCCN(CCCC)c1nc2ccccc2nc1C(C#N)C(=O)NCCCOC (stereo not drawn)	LANA-H2A inh 27.2
CN(C)S(=O)(=O)c1ccc2[nH]cc(/C=C/c3nc4ccccc4c(=O)n3-c3ccccc3)c2c1	none (no result: T cell HTS)
C=C(Br)CN1[C@@H](Cc2ccccc2)[C@H](O)[C@@]23C=C[C@@H](C[C@@H]2S1(=O)=O)O3	DSG3 Ab inh 86
COc1cccc(CN2CCN(Cc3cc4ccccc4o3)CC2CCO)c1 (stereo not drawn)	none
O=C(Nc1ccccc1C(=O)Nc1ccccn1)c1cc(F)c(F)cc1Cl	none
COc1ccc(C=NNc2ccc([N+](=O)[O-])cc2S(=O)(=O)Nc2ccccc2C(=O)O)cc1OC	none
Cc1ccc(C(=O)OCC(=O)Nc2ccc3c(c2)OCCO3)cc1C	DSG3 Ab inh 69 (no result: HDAC3 inhib, T cell HTS, LANA-H2A inh)
O=C(NC1CCCC1)c1ccc(Cn2c(=O)[nH]c3ccsc3c2=O)cc1	none
N#C/C(C(=O)Nc1ccc(Cl)cc1)=C(/S)Nc1ccccc1	DSG3 Ab inh 74.4
O=C(C[n+]1ccccc1)Nc1ccccc1[N+](=O)[O-]	LANA-H2A inh 111
CCOCCCNC(=O)CN1N=C(c2ccc(C)cc2)CCC1=O	none
COc1ccccc1CN(C)C(=O)c1ccccc1Sc1ccccc1C#N	none
CN1CCc2cccc3c2[C@@H]1Cc1ccc(O)c(O)c1-3	LANA-H2A inh active (no result: HDAC3 inhib)
Cc1ccc(C)c(CNS(=O)(=O)c2c(C(=O)N3CCCC3)c(C)n(C)c2C)c1	none
COc1cc(C)ccc1OCc1cc(C(=O)NC2CCOCC2)no1	none (no result: Arrestin-AP2 inh, HDAC3 inhib, T cell HTS, LANA-H2A inh)
Cc1ccccc1CN1CCN(CC(=O)NCc2ccccc2)CC1	LANA-H2A inh 21.0
Cc1ccc(NC(=O)CN(C)C(=O)Cc2coc3cc(C)c(C)cc23)cc1	none (no result: HDAC3 inhib, T cell HTS, LANA-H2A inh)
Cc1ccc(CNC(=O)CN(c2ccc(C(C)C)cc2)S(=O)(=O)c2c(C)noc2C)cc1	none
Cc1ccc(Cl)cc1N1CCN(C(=O)C2CCN(S(C)(=O)=O)CC2)CC1	LANA-H2A inh 13
COc1ccc(CNC(=O)c2ccc(-c3ccccc3)cc2)cc1	none
Cc1ccc(S(=O)(=O)CC(=O)Nc2nc3ccccc3s2)cc1	none (no result: DSG3 Ab inh)
CCOC(=O)N1CCN(C(=O)C2CCN(C(=O)c3ccc(C(C)(C)C)cc3)CC2)CC1	none
Nc1cccc(-c2nc3cc(S(=O)(=O)c4ccc5oc(-c6cccc(N)c6)nc5c4)ccc3o2)c1	DSG3 Ab inh 77
COc1ccc(OC(=O)c2cccnc2)cc1	none
CN(C)CCOCCOc1ccc(Cl)cc1Br	LANA-H2A inh 12
O=C(NN=Cc1ccc2c(c1)CCC2)c1cccc([N+](=O)[O-])c1	none (no result: Arrestin-AP2 inh, HDAC3 inhib, T cell HTS, LANA-H2A inh)
O=C(O)CC1(CC(=O)Nc2nccs2)CCCCC1	none (no result: DSG3 Ab inh, HDAC3 inhib, T cell HTS, LANA-H2A inh)
CCOC(=O)c1c(N)nn(C(=O)C(C)(C)C)c1-c1ccccc1	DSG3 Ab inh 92
NC(=O)c1ccsc1NC(=O)CSc1n[nH]c(N)n1	none (no result: Arrestin-AP2 inh, DSG3 Ab inh)
COc1ccc2[nH]c3c(=O)n(CCCCC(=O)NCCN4CCCC4)c(=S)[nH]c3c2c1	HDAC3 inhib 29.8
O=C(NC1CCCCC1)N(CCO)Cc1cc2cc3c(cc2[nH]c1=O)OCCO3	none
Cc1cccc(C)c1OCCNC(=O)c1ccc2ccccc2n1	DSG3 Ab inh -7.3
CN(CCOc1ccccc1)C(=O)c1cc(S(=O)(=O)N2CCOCC2)c(Cl)cc1Cl	none (no result: Arrestin-AP2 inh, HDAC3 inhib, T cell HTS, LANA-H2A inh)
O=C(CCc1c[nH]c2ccccc12)OCC(=O)N1CCN(S(=O)(=O)c2ccccc2)CC1	none
Cc1cc(N2CCOCC2)nc(C(C)C)n1	none
Cn1c(Cn2c(=O)sc3ccccc32)nnc1SCC(=O)NC1CCCC1	LANA-H2A inh 17
CC(=O)c1ccc(NC(=O)CN2C(=O)/C(=C/C=C/c3ccccc3)SC2=S)cc1	DSG3 Ab inh 80.2
COc1cc(C(=O)ON=C2C(C)=CC(=O)C=C2C)cc(OC)c1OC	none (no result: DSG3 Ab inh)
CCOc1ccc(S(=O)(=O)NCCC(=O)N2CC(C)OC(C)C2)cc1 (stereo not drawn)	none
COc1ccc2c(c1O)-c1ccccc1CCN(C)C2	none
COc1ccc(C(=O)Nc2ccc(O)c3ccccc23)cc1	none
C[C@]12CC[C@@H]3c4ccc(O)cc4CC[C@H]3[C@@H]1C[C@@H](O)[C@@H]2O	none
C[C@H](O)[C@@H]1C(=O)N2CCc3c([nH]c4ccccc34)[C@@H]2C[C@@H]1N(C)C(=O)Nc1cc(Cl)cc(Cl)c1	none (no result: Arrestin-AP2 inh, HDAC3 inhib, T cell HTS, LANA-H2A inh)
CC(=O)Nc1ccc(S(=O)(=O)NC2(c3ccccc3)C(=O)N(C)C(=O)N(C)C2=O)cc1	none (no result: HDAC3 inhib, T cell HTS, LANA-H2A inh)
C=CC[C@H](CC(=O)N(CCO)Cc1ccccc1)C(=O)NC[C@H](OC(=O)[C@@H](CC=C)Cc1ccc(F)cc1)c1ccccc1	HDAC3 inhib 28
N#Cc1cn(-c2ccccc2)nc1-c1ccc2c(c1)OCCO2	DSG3 Ab inh -0.9
CSc1sc(-c2n[nH]c(=S)n2C)c2c1C=CCC2	HDAC3 inhib 34
COC(=O)[C@@]12CCCCN1[C@H](c1ccc(-c3ccc(F)cc3)c(OC)c1)[C@@H]1C(=O)N(C)C(=O)[C@@H]12	none
COc1cc(OC)cc(C(=O)NCC(=O)OCC(=O)NCc2ccco2)c1	HDAC3 inhib 33
Cc1ccc(NC(=O)c2csc(-c3ccccc3)c2C)cc1	DSG3 Ab inh -23.8 (no result: HDAC3 inhib, T cell HTS, LANA-H2A inh)
CCOc1ccc(OCCNC2CCCC2)cc1	none
O=C(COC(=O)c1ccc(Cl)nc1)Nc1ccc(N2CCCCC2)cc1	none
Cc1ccc(C(=O)Oc2ccc(-c3nnco3)cc2)o1	HDAC3 inhib 100
CN(C(=O)COC(=O)C1(C)CC1(Cl)Cl)c1c(N)n(Cc2ccccc2)c(=O)[nH]c1=O (stereo not drawn)	none
O=C(NNC(=O)c1ccc2ccccc2c1)c1cccc(Cl)c1	none (no result: HDAC3 inhib, T cell HTS, LANA-H2A inh)
Cc1ccc(SCc2nc(N)nc(Nc3ccccc3C)n2)c(C)c1	HDAC3 inhib inconclusive, LANA-H2A inh 63.8
O=C(NC1CC2CCCC(C1)N2C(=O)NCc1ccccc1)C1CC1 (stereo not drawn)	none
Cc1ccc(NC(=O)CSc2nnc(NC(=O)c3ccco3)s2)cc1	DSG3 Ab inh 5.9
O=C(CSc1ncn[nH]1)Nc1cccc(S(=O)(=O)N2CCCCCC2)c1	none
CN(C)S(=O)(=O)c1cccc(NC(=O)COC(=O)c2cc3ccccc3oc2=O)c1	DSG3 Ab inh 71
COc1ccc(NC(=O)C2CCCN2C(=O)Nc2ccc(OC)cc2)cc1 (stereo not drawn)	none (no result: DSG3 Ab inh, HDAC3 inhib, T cell HTS, LANA-H2A inh)
O=C(Nc1ncccc1O)c1ccc2c(c1)OCO2	HDAC3 inhib 86.5
